Experimental data reported in ChEMBL document CHEMBL4257474, “Antiproliferative activity of novel isatinyl/indanyl nitrones (INs) as potential spin trapping agents of free radical intermediates” (Medchemcomm, 2018).
pEC50, pIC50: −log10 of the molar value. Calls of active or inactive are those of the source. The rule behind the calls is not given here.

Legend:
[1] = Antioxidant activity assessed as DPPH free radical scavenging at 6.25 x 10^-6mol/L after 10 mins by UV-vis spectrophotometric analysis relative to control; type: functional
Procedure, shortened: (§1)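 Ethanolic DPPH was added to the compound in ethanol at the stated concentration, within a five-level series of 1.15 × 10^-6 to 9.10 × 10^-6 mol L^-1. After 10 min in the dark, absorbance was read at 517 nm against absolute ethanol. Scavenging was expressed as RSA% = [(A0 − Ai)/A0] × 100, with A0 the absorbance without compound. BHT served as reference. Triplicate.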

[2] = tested on: HOS-TE85; assay: Antiproliferative activity against human HOSTE85 cells at 3 to 200 uM after 3 days by MTT assay; type: functional, cell-based
Procedure, shortened: (§2)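 Osteosarcoma cells were seeded at 4000 per well 6 h before treatment in medium with 10% FBS, penicillin/streptomycin and 2 mM glutamine, at 37 °C and 5% CO2. Compounds came from 40 mM DMSO stocks and were tested at 3–200 µM for 3 days. MTT was added for 2 h and formazan dissolved in 50% DMF/20% SDS pH 4.7 for 16 h. A570 was read versus untreated control; IC50 calculated. Three independent experiments in triplicate.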

[3] = tested on: MG-63; assay: Antiproliferative activity against human MG63 cells at 3 to 200 uM after 3 days by MTT assay; type: functional, cell-based; procedure, shortened: as §2
[4] = Antioxidant activity assessed as DPPH free radical scavenging after 10 mins by UV-vis spectrophotometric analysis; type: functional
Procedure, shortened: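 DPPH and test compound mixed in ethanol at five concentrations, 1.15 × 10^-6 to 9.10 × 10^-6 mol L^-1. After 10 min in the dark, absorbance at 517 nm was read against ethanol blank. RSA% = [(A0 − Ai)/A0] × 100. EC50 (concentration giving 50% radical inhibition) was derived from the RSA% values. BHT was the reference over the same range. Triplicate.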

[5] = tested on: K562; assay: Antiproliferative activity against human K562 cells after 3 days by MTT assay; type: functional, cell-based
Procedure, shortened: (§3)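 K562 leukemia cells were seeded at 20000 cells per mL in medium with 10% FBS, penicillin/streptomycin and 2 mM glutamine, at 37 °C and 5% CO2. Compounds were diluted from 40 mM DMSO stocks and applied at 3–200 µM for 3 days. MTT was added for 2 h, then lysis in 50% DMF/20% SDS pH 4.7 for 16 h, and A570 read. Proliferation was expressed as % of untreated cells; IC50 calculated. Three independent experiments in triplicate.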

[6] = tested on: K562; assay: Antiproliferative activity against human K562 cells at 3 to 200 uM after 3 days by MTT assay; type: functional, cell-based; procedure, shortened: as §3
[7] = Antioxidant activity assessed as DPPH free radical scavenging at 9.10 x 10^-6mol/L after 10 mins by UV-vis spectrophotometric analysis relative to control; type: functional; procedure, shortened: as §1
[8] = Antioxidant activity assessed as DPPH free radical scavenging at 4 x 10^-6mol/L after 10 mins by UV-vis spectrophotometric analysis relative to control; type: functional; procedure, shortened: as §1
[9] = Antioxidant activity assessed as DPPH free radical scavenging at 1.15 x 10^-6mol/L after 10 mins by UV-vis spectrophotometric analysis relative to control; type: functional; procedure, shortened: as §1
[10] = Antioxidant activity assessed as DPPH free radical scavenging at 2.45 x 10^-6mol/L after 10 mins by UV-vis spectrophotometric analysis relative to control; type: functional; procedure, shortened: as §1
[11] = tested on: HOS-TE85; assay: Antiproliferative activity against human HOSTE85 cells after 3 days by MTT assay; type: functional, cell-based; settings: HOS-TE85, 72 h; procedure, shortened: as §2
[12] = tested on: MG-63; assay: Antiproliferative activity against human MG63 cells after 3 days by MTT assay; type: functional, cell-based; settings: MG-63, 72 h; procedure, shortened: as §2

| Structure (SMILES) | pEC50 [4] | pIC50 ([5]; K562, 72 h) | Activity [1] | Activity [2] | Activity [3] | Activity [5] | Activity [6] | Activity [7] | Activity [8] | Activity [9] | Activity [10] | pIC50 [11] | pIC50 [12] |
| --- | --- | --- | --- | --- | --- | --- | --- | --- | --- | --- | --- | --- | --- |
| C/[N+]([O-])=C1\CCc2cc(F)ccc21 | 5.74 |  | 1.2% | inactive | inactive | inactive | inactive | 79% | 1.1% |  |  |  |  |
| O=C1Nc2ccccc2/C1=[N+](\[O-])c1ccccc1 | 5.89 |  | 69% | inactive | inactive | inactive | inactive | 80% | 1.2% | 1.1% | 1.2% |  |  |
| O=C1Nc2ccccc2/C1=[N+](\[O-])Cc1ccccc1 | 5.74 |  | 1.2% |  |  | inactive |  | 78% | 1.2% | 1.1% | 1.1% | 4.49 | 4.11 |
| C/[N+]([O-])=C1\CCc2ccccc21 | 5.89 |  | 60% | inactive | inactive | inactive | inactive | 78% | 1.1% |  |  |  |  |
| Cc1cc(C(C)(C)C)c(O)c(C(C)(C)C)c1 [BUTYLATED HYDROXYTOLUENE] | 5.42 |  | 23% |  |  |  |  | 27% | 11.7% |  | 4.6% |  |  |
| [O-]/[N+](Cc1ccccc1)=C1/CCc2ccccc21 | 5.92 |  | 70% | inactive | inactive | inactive | inactive | 79% | 1.3% | 1.1% | 1.2% |  |  |

Now from value to compound, other results behind:

| pEC50 [4] | pIC50 ([5]; K562, 72 h) | Structure (SMILES) | Activity [1] | Activity [2] | Activity [3] | Activity [5] | Activity [6] | Activity [7] | Activity [8] | Activity [9] | Activity [10] | pIC50 [11] | pIC50 [12] |
| --- | --- | --- | --- | --- | --- | --- | --- | --- | --- | --- | --- | --- | --- |
| 6.00 |  | O=C1Nc2ccc([N+](=O)[O-])cc2/C1=[N+](\[O-])Cc1ccccc1 | 67% |  |  | inactive |  | 80% | 60% |  |  | 4.49 | 4.11 |
| 5.92 |  | C/[N+]([O-])=C1\C(=O)Nc2ccc([N+](=O)[O-])cc21 | 72% |  |  | inactive |  | 79% | 1.1% |  |  | 4.49 |  |
| 6.22 | 4.11 | CN1C(=O)/C(=[N+](/[O-])Cc2ccccc2)c2ccccc21 | 70% |  |  |  |  | 79% | 68% | 1.2% | 60% |  | 4.11 |
